From BindingDB's records for doi:10.1021/jm301749y (University of North Carolina at Chapel Hill, 2013)

Molecular target: T1, C-C chemokine receptor type 4 (Homo sapiens, UniProt P51679)
T1 sequence (P51679 whole entry): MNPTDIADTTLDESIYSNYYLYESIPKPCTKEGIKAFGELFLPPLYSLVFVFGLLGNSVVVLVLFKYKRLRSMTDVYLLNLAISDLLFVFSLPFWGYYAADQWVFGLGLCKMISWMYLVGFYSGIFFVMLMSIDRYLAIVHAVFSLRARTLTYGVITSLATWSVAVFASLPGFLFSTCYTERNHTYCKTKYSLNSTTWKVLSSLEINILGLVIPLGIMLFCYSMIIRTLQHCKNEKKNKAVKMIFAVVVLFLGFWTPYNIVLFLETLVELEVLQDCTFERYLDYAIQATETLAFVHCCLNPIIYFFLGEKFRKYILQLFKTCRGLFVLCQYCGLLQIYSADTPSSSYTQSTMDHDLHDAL
Assay: Inverse agonist activity at CCR4 in human HTLA cells assessed as depression of basal activity incubated for 20 mins by beta arrestin-recruitment mediated luciferase reporter gene assay in absence of CCL22
Outline: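 Transfected HTLA β-arrestin2-TEV/tTA-luciferase cells expressing CCR4, in serum-free DMEM, treated with compound dilutions in HBSS/20 mM HEPES pH 7.4 without CCL22 agonist; luciferase luminescence read on day 4; basal signal depression plotted as concentration-response curves.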

CCC(C)n1ncn(-c2ccc(N3CCN(c4ccc(OC[C@H]5CO[C@](Cn6cncn6)(c6ccc(Cl)cc6Cl)O5)cc4)CC3)cc2)c1=O (stereo partly specified) [Oriconazole]
IC50: 0.2 µM
